A selection: hits, their analogues and other compounds. The true share with any hit is near 3.6%.
NS3 helicase inh – HCV NS3 helicase inhibition; NS3 helicase DNA unwinding, Cy5 molecular beacon fluorescence; inhibition, % at 10.9 µM; AID 1800; 290,000 tested, 0.56% active;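 active means inhibition above the mean of all tested compounds plus 3 SD, set per campaign, cut at about 35% in these data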
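Assay system – hepatitis C virus NS3 helicase domain fragment enzyme · Buffer or medium – MOPS pH 6.5, MgCl2, DTT, Tween20, BSA · Reagent – Cy5/quencher beacon DNA duplex and ATP to start · Compound – single 10.9 µM dose · Timing – 1 h at 25 °C · Technique – Cy5 beacon fluorescence read at start and 1 h · Measure – % inhibition of unwinding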
EBNA-1 inh – blocks EBNA-1 binding to DNA. inhibition, % at 14.8 µM. 300,000 tested, 0.34% active. EBNA-1 DNA binding, fluorescence polarization; in the data active means inhibition above about 28%
FGF22 binding – binders of recombinant human FGF22 by thermal shift; activity (Tm shift, normalised), % at 9.99 µM; 340,000 tested, 1.5% active; SYPRO orange fluorescence; percent of sucrose octasulfate shift, DMSO zero; Q9HCT0;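 active means mean Tm shift, scaled 0 neutral to 100 positive control, at about 1.3% or above, every replicate too, limit read from the data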
Target sequence (Q9HCT0 whole entry, looked up): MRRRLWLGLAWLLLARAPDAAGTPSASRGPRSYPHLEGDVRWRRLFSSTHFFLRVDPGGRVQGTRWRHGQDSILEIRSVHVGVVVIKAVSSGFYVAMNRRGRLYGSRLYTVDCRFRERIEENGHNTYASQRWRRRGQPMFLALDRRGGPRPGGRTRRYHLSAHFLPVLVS
DNA FID counter-1 – displaces DNA intercalator in HCV helicase counter-screen; DNA fluorescent intercalator displacement, fluorescence; inhibition, % at 7.9 µM; 290,000 tested, 0.17% active;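 further: higher means more ethidium bromide displaced from hairpin DNA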
ZTA DNA inh – ZTA (EBV) inhibition in EBNA-1 counter-screen; P03206; ZTA-DNA binding, fluorescence polarization; inhibition, % at 11 µM; 320,000 tested, 0.15% active; AID 2234; in the data active means inhibition above about 33%
Target sequence (P03206 whole entry, looked up): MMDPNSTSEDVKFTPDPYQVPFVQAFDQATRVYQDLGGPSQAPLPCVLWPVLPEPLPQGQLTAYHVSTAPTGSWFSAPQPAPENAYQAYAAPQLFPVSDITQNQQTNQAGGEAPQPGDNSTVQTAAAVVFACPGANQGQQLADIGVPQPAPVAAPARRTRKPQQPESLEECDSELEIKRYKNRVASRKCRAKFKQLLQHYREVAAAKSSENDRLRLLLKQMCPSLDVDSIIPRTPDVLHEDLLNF
GRIN3A LBD mod – modulates the human NR3A ligand-binding domain; NR3A LBD differential scanning fluorimetry, Tm shift; 0% = protein alone, 100% = glycine-bound protein; Tm shift relative to glycine control, % at 25 µM; 340,000 tested, 2.5% active; AID 1259313;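 active means melting temperature shift of at least 10% of the positive control shift, at one fixed dose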
NS3 helicase cf – confirmation of Hepatitis C virus NS3 helicase inhibitors; shares compounds with NS3 helicase inh; NS3 helicase DNA unwinding, Cy5 molecular beacon fluorescence; inhibition, % at 10.9 µM; 1,600 tested, 31% active;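 active means inhibition above the mean of all tested compounds plus 3 SD, cutoff set per campaign, cut at about 36% in these data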
DNA FID counter-2 – counter-screen for HCV NS3 helicase inhibitors: DNA intercalator displacement; 1,600 tested, 4% active; DNA fluorescent intercalator displacement, fluorescence; shares compounds with NS3 helicase inh; inhibition, % at 7.9 µM;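 further: higher means more displacement of ethidium bromide from the DNA hairpin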
FID counter DR – counter-screen for HCV NS3 helicase inhibitors: DNA intercalator displacement dose response; shares compounds with NS3 helicase inh; 120 tested, under 10 active; IC50, µM; fluorescent intercalator displacement from DNA, fluorescence; call rule not given here
A number is an active result; i = inactive; nt = no result shown. Unless noted, no stated cut-off is given here; in the data, active means inhibition above about 37%; inactive means the rest.

SMILES	NS3 helicase inh	EBNA-1 inh	FGF22 binding	DNA FID counter-1	ZTA DNA inh	GRIN3A LBD mod	NS3 helicase cf	DNA FID counter-2	others
Nc1nc(SCC(=O)NCc2ccccc2)[nH]c(=O)c1NC(=O)c1ccccc1F	i	i	nt	i	i	i	nt	nt
N=C1/C(=C\c2ccc(-c3ccc(C(=O)O)cc3)o2)C(=O)N=C2SC=C(c3ccccc3)N12	36.5	nt	i	i	nt	i	72.6	i
Cc1ccc(CSC2=Nc3ccccc3C3=NC(=O)CN23)cc1	i	i	i	i	i	i	nt	nt
C[C@@H]1CN([C@H](C)CO)C(=O)c2cc(NC(=O)NC3CCCCC3)ccc2O[C@@H]1CN(C)Cc1ccc(Cl)c(Cl)c1	nt	nt	i	nt	nt	nt	nt	nt
NNC(=O)c1oc2nc(-c3ccco3)cc(-c3ccco3)c2c1N	51	i	i	i	i	i	i	i
CC1CCc2sc3nc(NCc4ccco4)n4ncnc4c3c2C1 (configuration not stated)	38.8	i	nt	i	i	i	i	i
O=S1(=O)NC2c3ccccc3CC2O1 (configuration not stated)	40	i	i	i	i	i	i	i
COc1ccc(CC2(CO)CCN(Cc3cnn(-c4ccccc4)c3)CC2)cc1	i	i	i	i	i	i	nt	nt
COc1ccc2[nH]c3c(=O)n(CCCC(=O)NC4CCCCC4C)c(=S)[nH]c3c2c1 (configuration not stated)	41.6	i	i	i	i	i	39.7	i	FID counter DR=i
C[C@H](CO)N1C[C@H](C)[C@H](CN(C)S(C)(=O)=O)OCCCC[C@H](C)Oc2ccc(NS(=O)(=O)c3cn(C)cn3)cc2C1=O	nt	nt	i	nt	nt	nt	nt	nt
CCOc1ccc(N2CSC3=C(C#N)C(c4ccco4)CC(=O)N3C2)cc1 (configuration not stated)	i	i	i	i	i	i	nt	nt
NN1C(=O)/C(=C\c2ccco2)SC1=S	38.5	i	i	i	i	i	i	i
C[C@@H]1CN([C@@H](C)CO)C(=O)c2cc(NC(=O)CCC(F)(F)F)ccc2O[C@@H](C)CCCCO[C@H]1CN(C)C(=O)Cc1ccccc1	nt	nt	i	nt	nt	nt	nt	nt
COc1ccc(N2C(=O)C3C(C2=O)C(C(=O)c2ccc(Cl)cc2)N2CCCC32)cc1 (configuration not stated)	40.3	i	i	i	i	i	i	i
CN(C[C@H]1N[C@@H](CO)[C@H]1c1ccc(-c2cccnc2)cc1)C(=O)CC1CC1	nt	nt	i	nt	nt	nt	nt	nt
CN(CC(=O)O)S(=O)(=O)c1cc(Cl)ccc1Cl	i	i	i	i	i	i	nt	nt
CCCNC(=O)[C@H]1[C@H](CO)[C@H]2Cn3c(ccc(-c4ccccc4)c3=O)[C@H]2N1C(=O)c1ccccc1F	nt	nt	i	nt	nt	nt	nt	nt
O=C(NC(=S)Nc1ccc([N+](=O)[O-])cc1)c1ccco1	nt	nt	i	nt	nt	nt	nt	nt
CN(C)C(=O)C[C@@H]1C[C@@H]2c3cc(NC(=O)NC4CCCC4)ccc3O[C@@H]2[C@H](CO)O1	nt	nt	i	nt	nt	nt	nt	nt
O=C(N=c1ccn(-c2nc3ccccc3nc2NS(=O)(=O)c2ccc(Cl)cc2)cc1)c1ccccc1Cl	i	i	nt	i	i	nt	nt	nt
Cn1cc(C=C2C(=O)OC3(CCCCC3)OC2=O)c2ccccc21	i	i	i	i	i	i	nt	nt
Cc1ccc(S(=O)(=O)Nc2ccc3c(c2)C(=O)N([C@@H](C)CO)C[C@H](C)[C@H](CN(C)CC2CCCCC2)OCCCC[C@H](C)O3)cc1	nt	nt	i	nt	nt	nt	nt	nt
CCOC(=O)COc1ccccc1/C=N\NC(=O)c1cc2c(ccc3ccccc32)o1	i	nt	i	i	nt	i	nt	nt
Cc1ccc(-n2cccc2/C=C2\C(=N)N3N=C(C(C)C)SC3=NC2=O)cc1	41.7	i	i	i	i	i	i	i
C[C@@H]1CN([C@@H](C)CO)C(=O)Cc2cc(NC(=O)C3CCCCC3)ccc2O[C@H]1CN(C)S(=O)(=O)c1cn(C)cn1	nt	nt	i	nt	nt	nt	nt	nt
SMILES	NS3 helicase inh	EBNA-1 inh	FGF22 binding	DNA FID counter-1	ZTA DNA inh	GRIN3A LBD mod	NS3 helicase cf	DNA FID counter-2	others
C[C@@H]1CN([C@@H](C)CO)C(=O)c2cccc(NC(=O)Nc3cccc4ccccc34)c2O[C@H]1CN(C)C(=O)Nc1cccc2ccccc12	nt	nt	i	nt	nt	nt	nt	nt
CCOc1ccc(C(=O)Nc2nnc(S(=O)(=O)N(C)Cc3ccco3)s2)cc1	56.5	i	i	i	i	i	i	i
CC(=O)Oc1ccc(C23CC4CC(CC(C4)C2)C3)cc1C(=O)O	40	i	nt	i	i	nt	i	i
CN(C)c1ccc(C=Nc2ccccc2)cc1	i	i	nt	i	i	i	nt	nt
O=C(C[C@H]1C=C[C@H](NC(=O)c2ccccn2)[C@H](CO)O1)NCc1cccc(F)c1	nt	nt	i	nt	nt	nt	nt	nt
Cc1ccc(-c2nc3c(Cl)cc(Cl)cc3c(=O)n2O)cc1	36.0	i	i	i	i	i	61.9	i
Cc1noc(C)c1S(=O)(=O)N(CC(=O)NCCc1ccccc1)c1ccc(C(C)C)cc1	37	i	i	i	i	i	i	i
COc1ccccc1Nc1nc(C)nc2c1oc1ccccc12	i	i	i	i	i	i	nt	nt
C=CCn1c(SCc2nc3sc(C(=O)O)c(C)c3c(=O)[nH]2)nnc1-c1ccccc1	41	i	nt	i	i	i	i	i
CCC(C)NC(=O)NC(=O)CSc1nnc(-c2ccccc2F)n1C1CC1 (configuration not stated)	i	i	i	i	i	i	nt	nt
Cc1c(C(=O)N/N=C/c2cccnc2)sc(=S)n1C	i	i	nt	i	i	i	nt	nt
N=C1/C(=C\c2ccc(-c3cccc(Cl)c3)o2)C(=O)N=C2SC=C(c3ccccc3)N12	46.1	i	i	i	i	13.0	79.5	i
O=C(Cn1c(=O)c2sccc2n(Cc2cccc([N+](=O)[O-])c2)c1=O)NCCc1ccccc1	44	i	i	i	i	i	i	i
COc1ccc(OC)c(/C=C2\SC(=S)N(C(C(=O)O)c3ccccc3)C2=O)c1 (configuration not stated)	47	i	nt	i	i	i	84	i
CCc1nc2c(sc3nc4c(cc32)COC(C)(C)C4)c(=O)n1Cc1ccco1	39.5	i	nt	i	i	i	i	i
COc1ccc(OC)c(C2CC(=O)N3CN(c4ccccc4F)CSC3=C2C#N)c1 (configuration not stated)	40.0	i	i	i	i	i	65.7	i	FID counter DR=i
Cc1ccccc1N1C(S)=C(C#N)C(=O)NC1c1cccs1 (configuration not stated)	66.9	i	nt	i	i	i	i	i
Cc1cccc(C(=O)Nc2ccc3ccccc3c2)c1	i	i	i	i	i	i	nt	nt

Assay outcomes deposited in PubChem BioAssay by several laboratories.
